# Data: ChEMBL document CHEMBL1140872, “Discovery of a potent and selective inhibitor for human carbonyl reductase 1 from propionate scanning applied to the macrolide zearalenone” (Bioorg Med Chem, 2009)
# Biological target: T1, Carbonyl reductase [NADPH] 1 (Homo sapiens, UniProt P16152)
# T1 sequence (P16152 whole entry): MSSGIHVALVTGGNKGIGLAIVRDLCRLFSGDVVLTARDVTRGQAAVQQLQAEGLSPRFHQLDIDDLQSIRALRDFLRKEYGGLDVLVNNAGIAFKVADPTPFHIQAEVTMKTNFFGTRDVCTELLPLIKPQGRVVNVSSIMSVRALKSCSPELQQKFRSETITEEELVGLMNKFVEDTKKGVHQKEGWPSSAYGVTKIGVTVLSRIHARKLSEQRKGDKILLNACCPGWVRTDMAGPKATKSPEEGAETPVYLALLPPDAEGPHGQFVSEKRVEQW
# Assay: Binding affinity to human recombinant carbonyl reductase 1 expressed in Escherichia coli assessed as NADPH oxidation using isatin as substrate
# How it was run: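 Purified recombinant CBR1 (200 nM) and NADPH were added to compound in 50 mM sodium phosphate, pH 6.8, 1 mM MgCl2. NADPH oxidation was followed as the fluorescence decrease at 460 nm (excitation 355 nm). Rates came from linear regression after normalising to the fluorescence rise at injection. Compounds were titrated at two isatin levels, with no-protein background subtracted. Sigmoidal fit gave IC50, then Ki from the isatin concentration.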
Compound,IC50 [nM],Ki [nM]
C[C@H]1CCCC(=O)[C@@H](C)CC/C=C/c2cc(O)cc(O)c2C(=O)O1,210,40
C[C@@H]1C[C@H]2O[C@@H]2/C=C\C=C\C(=O)Cc2c(Cl)c(O)cc(O)c2C(=O)O1 [RADICICOL],3270,520
